A selection: hits, their analogues and other compounds. The true share with any hit is near 4.5%.
GPR7 antag – blocks human GPR7 receptor signaling; P48145; GPR7-expressing cells, fluorescence antagonist assay; AID 1861; 290,000 tested, 1.1% active; inhibition, % at 4.4 µM; in the data active means inhibition above about 16%, passing the limit was not always enough;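 further: cells stimulated with the agonist NPW; 0% = agonist with vehicle and 100% = vehicle without agonist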
Target sequence (P48145 whole entry, looked up): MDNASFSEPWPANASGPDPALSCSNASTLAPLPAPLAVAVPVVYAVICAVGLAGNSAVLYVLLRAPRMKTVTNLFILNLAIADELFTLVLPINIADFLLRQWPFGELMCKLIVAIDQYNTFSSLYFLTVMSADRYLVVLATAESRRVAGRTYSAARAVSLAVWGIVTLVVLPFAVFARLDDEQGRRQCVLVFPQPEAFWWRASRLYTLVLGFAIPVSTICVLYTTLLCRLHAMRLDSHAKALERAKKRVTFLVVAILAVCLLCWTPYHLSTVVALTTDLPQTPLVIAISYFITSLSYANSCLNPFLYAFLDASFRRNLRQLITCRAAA
OX1R antag-1 – antagonists of human orexin 1 receptor. O43613. CHO/OX1R cells, Fluo-8 calcium fluorescence, orexin A. inhibition, % at 5 µM. 330,000 tested, 0.43% active;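 active means inhibition above its plate's threshold, mean inhibition of all tested compounds on the plate plus 3 SD, cut at about 37% in these data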;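 further: 0% = orexin A challenge wells and 100% = SB-334867-A antagonist wells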
TAAR1 agonist – human TAAR1 agonism; CHO RD-HGA16 TAAR1, Fluo-8 calcium fluorescence; vehicle wells 0%, saturating PEA agonist 100%; 360,000 tested, 0.99% active; activation, % at 3 µM; Q96RJ0;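 active means activation above the mean activation of all test compounds in the run plus 3 SD, cut at about 38% in these data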
Target sequence (Q96RJ0 whole entry, looked up): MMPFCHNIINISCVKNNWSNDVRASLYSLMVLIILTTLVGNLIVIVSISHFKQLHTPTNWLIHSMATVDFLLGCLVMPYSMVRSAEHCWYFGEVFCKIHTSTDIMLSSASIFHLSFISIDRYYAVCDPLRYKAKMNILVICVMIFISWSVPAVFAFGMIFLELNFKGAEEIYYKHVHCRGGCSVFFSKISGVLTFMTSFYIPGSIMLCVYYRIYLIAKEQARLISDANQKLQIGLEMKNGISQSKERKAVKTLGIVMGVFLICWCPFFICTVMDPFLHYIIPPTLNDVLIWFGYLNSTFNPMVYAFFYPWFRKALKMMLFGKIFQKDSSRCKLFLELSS
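Test system: RD-HGA16 (CHO) cells co-expressing Gα16 and hTAAR1; dosing: one-point dosing at 3 µM (nominal); timing: 17-24 h seeding, 75 min 37 °C dye, 30 min RT; signal: kinetic Fluo-8 calcium fluorescence; read-out basis: % activation relative to PEA EC100 response; controls: DMSO and PEA EC100; replicates: n 1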
CHO parental Ca – signal in parental CHO cells, OX1R antagonist counter-screen; parental CHO-K1, ATP-induced calcium, Fluo-8 fluorescence; inhibition, % at 5.6 µM; 330,000 tested, 0.63% active; AID 463079;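 active means inhibition above that plate's mean sample inhibition plus 3 SD, cut at about 26% in these data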;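 further: 0% = ATP-challenged DMSO wells and 100% = DMSO wells without ATP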
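test system = CHO parental line | reagent = ATP stimulus | measured by = intracellular calcium via Fluo-8 no-wash fluorescent dye | control set = ATP and no-ATP DMSO wells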
OX1R antag-2 – blocks the human orexin 1 receptor; O43613; OX1R-expressing cells, FRET antagonist read-out; inhibition, % at 6.6 µM; 330,000 tested, 1.8% active; in the data active means inhibition mostly above about 38%, no sharp cut-off; inactive means mostly below about 40%;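 further: 0% = agonist challenge alone and 100% = reference antagonist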
TAAR1 antagonist – antagonists of human TAAR1 | 360,000 tested, 1.5% active | CHO RD-HGA16 TAAR1, Fluo-8 calcium fluorescence, antagonist | inhibition, % at 3 µM | AID 624466;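 active means inhibition above a per-plate cutoff, the mean inhibition of test compounds on that plate plus 3 SD, cut at about 49% in these data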;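 further: 0% = DMSO plus EC80 beta-PEA response and 100% = DMSO alone without agonist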
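System: RD-HGA16 CHO cells with stable hTAAR1 and Gα16 | Probe or stimulus: EC80 β-phenethylamine stimulus | Dosing: 3 µM, single point | Times: Dye loading 75 min at 37 °C, then 30 min room temperature | Measured by: Fluo-8 calcium-sensitive fluorescence | Read-out basis: % inhibition of agonist calcium response | Replicates: n of 1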
Active calls of the source: *; · = not tested or not shown.

SMILES | GPR7 antag | OX1R antag-1 | TAAR1 agonist | CHO parental Ca | OX1R antag-2 | TAAR1 antagonist
C=CCSc1nnc(-c2ccc([N+](=O)[O-])cc2)o1 | -5 | -9 | 6 | -2 | 42 | 4
Cc1ccc(S(=O)(=O)N2[C@H](CC(=O)c3cccs3)OC[C@@H]2C)cc1 | · | · | -2 | · | · | -19
O=C(NC1CC1)c1cccc(NC(=O)C2CCCCC2)c1 | · | · | 1 | · | · | -12
O=C(NC1CCCCCCC1)c1cc(COc2ccc3ncccc3c2)on1 | -3 | · | 2 | · | · | 20
CC(CNC(=O)c1cc(COc2ccc3ncccc3c2)on1)c1ccccc1 (stereo not drawn) | 3 | 33 | 16 | 58* | 57* | 32
COc1ccccc1NC(=O)c1nn(-c2ccccc2)ccc1=O | 6 | 6 | 7 | -9 | 71* | 14
COc1ccc(CNC(=O)C2(C)Cc3c(-c4cccc(C(N)=O)c4)ccnc3O2)cc1OC (stereo not drawn) | · | · | 0 | · | · | -33
Cc1ccc(CNC(=O)CSc2ccc(-c3cccs3)nn2)cc1 | -10 | 0 | -2 | -22 | 51* | 10
COc1ccccc1CC(=O)Nc1ccc(OC)c(OC)c1 | -11 | -9 | 5 | -1 | 15 | 0
Cc1cccc(C)c1NC(=O)C(c1ccc(C#N)cc1)n1c(=O)c(-c2ccco2)nc2ccccc21 (stereo not drawn) | · | · | 2 | · | · | 9
O=C(Oc1ccccc1)c1ccccc1OS(=O)(=O)c1ccccc1 | -6 | 61* | 0 | 65* | 41 | 13
S=c1[nH]nc(-c2cccs2)n1/N=C/c1c(Cl)cccc1Cl | -19 | 51* | 48* | 34* | 108* | 53*
CCOC(=O)c1cc2c(=O)n3ccccc3nc2n(CCOC)c1=NC(=O)C(C)(C)C | -3 | -27 | 4 | 3 | 43 | -10
CN(C)C(=O)COC(=O)/C=C/c1ccccc1[N+](=O)[O-] | 0 | -12 | 6 | 3 | 39* | 0
Cn1c(=O)c2c(ncn2CC(=O)N/N=C/C(Br)=C/c2ccccc2)n(C)c1=O | -1 | -13 | 5 | -16 | 15 | 2
C#CCOCCOCCOCCNc1nc(N2CCOCC2)nc(N2CCN(C(=O)[C@H](Cc3cc4ccccc4[nH]3)n3cc([C@@H](N)CC(C)C)nn3)CC2)n1 | -18 | 3 | · | -3 | 9 | ·
CCOc1ccc(NC(=O)CN(C)C(=O)c2c(C)nn(-c3ccc(F)cc3)c2Cl)cc1OCC | · | -21 | -1 | -16 | 1 | -34
O=C(NCc1ccccc1)[C@@H]1CCCN1C(=O)[C@H]1CCCN1C(=O)c1cc(F)cc(F)c1 | · | · | 1 | · | · | 6
O=C(OCC(=O)N1CCN(C(=O)c2ccco2)CC1)c1cc(-c2ccc(Cl)c(Cl)c2Cl)nc2ccccc12 | -12 | -30 | 6 | -40 | 23 | 16
COC(=O)c1cccc(OCCCN2CCC(C(O)(c3ccccc3)c3ccccc3)CC2)c1 | · | · | 23 | · | · | 7
Cc1nc2ccc(NS(=O)(=O)c3ccc4c(c3)OCCO4)cc2s1 | 15 | 45* | 18 | 31 | 27 | 5
COc1cc(NC(=O)c2cccs2)c(OC)cc1NC(=O)CCC(=O)Nc1ccc2ncccc2c1 | 9 | · | 15 | · | · | 53*
Cc1ccc2nc(-c3ccc(CN4CCC5(CC4)CNc4ccccc45)cc3)c(-c3ccccc3)nc2c1 | · | · | 0 | · | · | 22
Cc1ccc(-c2nnc(-c3cccc(NC(=O)c4cccs4)c3)o2)cc1 | -13 | -17 | 4 | 8 | 30 | 52*
COc1cc2c(cc1NC(=O)Nc1ccc(C)cc1)oc1ccccc12 | -7 | -16 | 2 | -15 | 23 | 5
SMILES | GPR7 antag | OX1R antag-1 | TAAR1 agonist | CHO parental Ca | OX1R antag-2 | TAAR1 antagonist
CC(=O)C1=C(C)N(Cc2ccc(F)cc2)C(=S)NC1c1ccc(Cl)cc1 (stereo not drawn) | · | · | -1 | · | · | 26
O=C(NCC(c1ccco1)N1CCCCC1)c1ccc2c(c1)S(=O)(=O)c1ccccc1C2=O (stereo not drawn) | 5 | -44 | 1 | -28 | 63* | -3
Cn1c(=O)c2c(nc(C(O)c3ccccc3)n2C)n(C)c1=O (stereo not drawn) | · | · | 0 | · | · | 8
O=C(Nc1cccnc1)c1ccc([N+](=O)[O-])s1 | · | -5 | 4 | -15 | 53* | 3
COc1cccc(NC(=O)c2cc(-c3cccnc3)nc3c(Cl)cccc23)c1 | -11 | -14 | 14 | -3 | 22 | 57*
COc1ccc(C2=Nc3ccccc3NC(=O)C2N(CCc2ccccc2)C(=O)c2cccs2)cc1 (stereo not drawn) | · | · | 44* | · | · | 35
COC(=O)/C=C1\SC(N2CCOCC2)=C(c2ccc(OC)cc2)C1=O | -11 | -16 | 10 | -12 | 70* | 2
COc1cc(C=NN=c2sc3ccccc3n2C)ccc1OCCO | · | · | 7 | · | · | 9
Nc1nonc1-n1nnc(C(=O)N/N=C/c2cccc(F)c2)c1-c1ccc2c(c1)OCO2 | -17 | 1 | 44* | 6 | 20 | 45
COc1ccc(C2NCCc3c2[nH]c2ccccc32)cc1COc1ccc(F)cc1 (stereo not drawn) | 46* | 19 | 49* | 32* | -3 | 34
C/C(Cn1nnc([N+](=O)[O-])n1)=N\NC(=O)c1ccccc1 | -11 | 2 | 1 | -17 | 32* | -27
COc1ccc(Cc2nc(-c3ccc(NC(=O)c4cccnc4)cc3)no2)cc1 | -7 | 1 | 55* | 11 | 22 | 40
CN(C)CCN(C(=O)C1=COCCO1)c1nc2ccc(F)cc2s1 | -7 | -9 | 1 | -4 | 7 | -11
CC(O)CNc1cc(N)c([N+](=O)[O-])cc1[N+](=O)[O-] (stereo not drawn) | -3 | 3 | 0 | -1 | 73* | 7
COc1ccccc1NC(=O)c1ccccc1-c1nc(-c2ccccc2OC)no1 | -2 | 10 | 16 | -20 | 55* | 51*
Cc1cc2ncn(S(=O)(=O)c3ccc(S(N)(=O)=O)cc3)c2cc1C | · | · | 0 | · | · | 4
